Laboratory results taken from ChEMBL document CHEMBL1156186, “Anti-AIDS agents 81. Design, synthesis, and structure-activity relationship study of betulinic acid and moronic acid derivatives as potent HIV maturation inhibitors” (J Med Chem, 2010).
pEC50, pIC50: −log10 of the molar value. Calls of active or inactive are those of the source. The calls are words filed in the database; no cut-off is given here.

Tests used:
[1] = test system: Human immunodeficiency virus 1; experiment: Antiviral activity against HIV1 3B infected in human MT2 cells assessed as inhibition of viral replication at 0.8 to 100 ug/mL treated 1 day after infection measured on after 4 days postinfection by p24 antigen ELISA; format: functional, organism-based
Method in brief: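 MT-2 cells at 3×10⁵ cells/mL were infected with HIV-1 IIIB (125 TCID₅₀) in the presence of serially diluted sample, and fresh medium was added on day 1 post-infection. Supernatants were harvested on day 4 for p24 antigen ELISA. EC₅₀ is the concentration giving 50% suppression of replication. Values are the average of at least two separate experiments.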

MT2 = experiment: Cytotoxicity against human MT2 cells by XTT assay; format: cell-based
Method in brief: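 Toxicity was read by XTT on mock-infected MT-2 cells (3×10⁵ cells/mL), run as a duplicate set of the infection plates without virus, with medium added on day 1 and the assay ended on day 4. IC₅₀ is the concentration toxic to 50% of cells. Values are the average of at least two experiments.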

[2] = test system: Human immunodeficiency virus 1; experiment: Antiviral activity against HIV1 3B infected in human MT2 cells assessed as inhibition of viral replication treated 1 day after infection measured on after 4 days postinfection by p24 antigen ELISA; format: functional, organism-based; conditions: Human immunodeficiency virus 1, 3B
[3] = Therapeutic index, IC50 for human MT2 cells to EC50 for HIV1 3B; format: cell-based; conditions: read-out: Ratio IC50/EC50
Method in brief: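 TI is calculated as IC₅₀ (XTT, mock-infected MT-2) divided by EC₅₀ (p24 ELISA, HIV-1 IIIB-infected MT-2), both taken on day 4 post-infection from parallel plates. Values are the average of at least two experiments.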

[4] = test system: Human immunodeficiency virus 1; experiment: Antiviral activity against HIV1 NL4-3 infected in human MT4 cells assessed as inhibition of viral replication treated 1 day after infection measured on after 4 days postinfection by p24 antigen ELISA; format: functional, organism-based
Method in brief: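 MT-4 cells were infected with HIV-1 NL4-3 variants at an MOI of 0.01 in 96-well format with test sample. Culture supernatants were collected on day 4 post-infection for p24 antigen capture ELISA.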

[5] = test system: Human immunodeficiency virus 1; experiment: Antiviral activity against wild type HIV1 NL4-3 infected in human HeLa cells assessed as inhibition of virion-associated p25 to p24 conversion at 1 ug/mL after 2 days by Western blotting; format: functional, organism-based
Method in brief: (§1)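 HeLa cells were transfected with pNL4-3 proviral DNA and cultured with or without compound. Two days post-transfection, cells were metabolically labelled for 2 h with ³⁵S-Met/Cys. Cell lysates were prepared and virions were pelleted by ultracentrifugation. Both fractions were immunoprecipitated with HIV-Ig, and the p25 and p24 bands were examined by Western blotting.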

[6] = test system: Human immunodeficiency virus 1; experiment: Antiviral activity against HIV1 expressing CA-SP1 A1V mutant infected in human HeLa cells assessed as inhibition of virion-associated p25 to p24 conversion at 1 ug/mL after 2 days by Western blotting; format: functional, organism-based
Method in brief: (§2)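 HeLa cells transfected with pNL4-3 bearing the A1V or L231M mutation and cultured with or without test compound. Two days post-transfection, cells labeled 2 h with ³⁵S-Met/Cys. Cell lysates prepared; virions pelleted by ultracentrifugation. Cell and viral lysates immunoprecipitated with HIV-Ig, then Western blotted for p25 and p24.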

[7] = test system: Human immunodeficiency virus 1; experiment: Antiviral activity against HIV1 expressing CA-SP1 A1V mutant infected in human HeLa cells assessed as inhibition of cell line-associated p25 to p24 conversion at 1 ug/mL after 2 days by Western blotting; format: functional, organism-based; method in brief: as §2
[8] = test system: Human immunodeficiency virus 1; experiment: Antiviral activity against HIV1 expressing […] L231M mutant infected in human HeLa cells assessed as inhibition of cell line-associated p25 to p24 conversion at 1 ug/mL after 2 days by Western blotting; format: functional, organism-based; method in brief: as §2
[9] = test system: Human immunodeficiency virus 1; experiment: Antiviral activity against wild type HIV1 NL4-3 infected in human HeLa cells assessed as inhibition of cell line-associated p25 to p24 conversion at 1 ug/mL after 2 days by Western blotting; format: functional, organism-based; method in brief: as §1
[10] = test system: Human immunodeficiency virus 1; experiment: Antiviral activity against HIV1 expressing […] L231M mutant infected in human HeLa cells assessed as inhibition of virion-associated p25 to p24 conversion at 1 ug/mL after 2 days by Western blotting; format: functional, organism-based; method in brief: as §2

SMILES | inhibition [1] | pIC50 (MT2) | pEC50 [2] | selectivity ratio [3] | other results
CCCCC(=O)O[C@H]1CC[C@]2(C)[C@H]3CC[C@@H]4C5=CC(C)(C)CC[C@]5(C(=O)O)CC[C@@]4(C)[C@]3(C)CC[C@H]2C1(C)C | inactive | < 5.00 | – | – | –
C=C(C)[C@@H]1CC[C@]2(C(=O)O)CC[C@]3(C)[C@H](CC[C@@H]4[C@@]5(C)CC[C@H](OC(=O)CC(C)(C)C(=O)O)C(C)(C)[C@@H]5CC[C@]43C)[C@@H]12 [BEVIRIMAT] | – | 4.37 | 8.89 | 32900 | –
CC(C)C(=O)O[C@H]1CC[C@]2(C)[C@H]3CC[C@@H]4C5=CC(C)(C)CC[C@]5(C(=O)O)CC[C@@]4(C)[C@]3(C)CC[C@H]2C1(C)C | inactive | < 5.00 | – | – | –
CC(C)CC(=O)O[C@H]1CC[C@]2(C)[C@H]3CC[C@@H]4C5=CC(C)(C)CC[C@]5(C(=O)O)CC[C@@]4(C)[C@]3(C)CC[C@H]2C1(C)C | inactive | < 5.00 | – | – | –
CC1(C)C=C2[C@H]3CC[C@@H]4[C@@]5(C)CC[C@H](OC(=O)C6CCC6)C(C)(C)[C@@H]5CC[C@@]4(C)[C@]3(C)CC[C@@]2(C(=O)O)CC1 | inactive | < 5.00 | – | – | –
C=C(C)[C@@H]1CC[C@]2(C(=O)O)CC[C@]3(C)[C@H](CC[C@@H]4[C@@]5(C)CC[C@H](OC(=O)[C@@H]6CCCC[C@H]6C(=O)O)C(C)(C)[C@@H]5CC[C@]43C)[C@@H]12 | – | 4.39 | 4.76 | 2.4 | –
C=C(C)[C@@H]1CC[C@]2(C(=O)O)CC[C@]3(C)[C@H](CC[C@@H]4[C@@]5(C)CC[C@H](OC(=O)C[C@@](C)(CC)C(=O)O)C(C)(C)[C@@H]5CC[C@]43C)[C@@H]12 | – | – | – | – | inhibition [4]: inactive
CCC(=O)O[C@H]1CC[C@]2(C)[C@H]3CC[C@@H]4C5=CC(C)(C)CC[C@]5(C(=O)O)CC[C@@]4(C)[C@]3(C)CC[C@H]2C1(C)C | inactive | < 5.00 | – | – | –
CC1(C)C=C2[C@H]3CC[C@@H]4[C@@]5(C)CC[C@H](OC(=O)C(C)(C)C)C(C)(C)[C@@H]5CC[C@@]4(C)[C@]3(C)CC[C@@]2(C(=O)O)CC1 | inactive | < 5.00 | – | – | –
C=C(C)[C@@H]1CC[C@]2(C(=O)O)CC[C@]3(C)[C@H](CC[C@@H]4[C@@]5(C)CC[C@H](OC(=O)/C=C(/C)C(=O)O)C(C)(C)[C@@H]5CC[C@]43C)[C@@H]12 | – | 4.37 | 6.74 | 236 | –
C=C(C)[C@@H]1CC[C@]2(C(=O)O)CC[C@]3(C)[C@H](CC[C@@H]4[C@@]5(C)CC[C@H](OC(=O)C[C@@H](C)C(=O)O)C(C)(C)[C@@H]5CC[C@]43C)[C@@H]12 | – | 4.36 | 6.92 | 365 | –
C=C(C)[C@@H]1CC[C@]2(C(=O)O)CC[C@]3(C)[C@H](CC[C@@H]4[C@@]5(C)CC[C@H](OC(=O)C6CC=CCC6C(=O)O)C(C)(C)[C@@H]5CC[C@]43C)[C@@H]12 (some centres not stated) | inactive | 4.39 | – | – | –
CC1(C)C=C2[C@H]3CC[C@@H]4[C@@]5(C)CC[C@H](OC(=O)C6CCCC6)C(C)(C)[C@@H]5CC[C@@]4(C)[C@]3(C)CC[C@@]2(C(=O)O)CC1 | inactive | < 5.00 | – | – | –
CCCC(=O)O[C@H]1CC[C@]2(C)[C@H]3CC[C@@H]4C5=CC(C)(C)CC[C@]5(C(=O)O)CC[C@@]4(C)[C@]3(C)CC[C@H]2C1(C)C | inactive | < 5.00 | – | – | –
C=C(C)[C@@H]1CC[C@]2(C(=O)O)CC[C@]3(C)[C@H](CC[C@@H]4[C@@]5(C)CC[C@H](OC(=O)CCC(C)(C)C(=O)O)C(C)(C)[C@@H]5CC[C@]43C)[C@@H]12 | – | 4.38 | 7.32 | 870 | –
C=C(C)[C@@H]1CC[C@]2(C(=O)O)CC[C@]3(C)[C@H](CC[C@@H]4[C@@]5(C)CC[C@H](OC(=O)[C@@H]6CCC[C@H]6C(=O)O)C(C)(C)[C@@H]5CC[C@]43C)[C@@H]12 | – | 4.38 | 5.66 | 19 | –
C=C(C)[C@@H]1CC[C@]2(C(=O)O)CC[C@]3(C)[C@H](CC[C@@H]4[C@@]5(C)CC[C@H](OC(=O)C[C@H](C)C(=O)O)C(C)(C)[C@@H]5CC[C@]43C)[C@@H]12 | – | – | 8.06 | 3770 | Activity [5]: Active; Activity [6]: Active; Activity [7]: Active; Activity [8]: Active; Activity [9]: Active; Activity [10]: Active
CCC(C)C(=O)O[C@H]1CC[C@]2(C)[C@H]3CC[C@@H]4C5=CC(C)(C)CC[C@]5(C(=O)O)CC[C@@]4(C)[C@]3(C)CC[C@H]2C1(C)C (some centres not stated) | inactive | < 5.00 | – | – | –
C=C(C)[C@@H]1CC[C@]2(C(=O)O)CC[C@]3(C)[C@H](CC[C@@H]4[C@@]5(C)CC[C@H](OC(=O)CC(C)(CC)C(=O)O)C(C)(C)[C@@H]5CC[C@]43C)[C@@H]12 (some centres not stated) | – | 4.44 | 9.22 | 60700 | –
C=C(C)[C@@H]1CC[C@]2(C(=O)O)CC[C@]3(C)[C@H](CC[C@@H]4[C@@]5(C)CC[C@H](OC(=O)C6C7C=CC(C7)C6C(=O)O)C(C)(C)[C@@H]5CC[C@]43C)[C@@H]12 (some centres not stated) | inactive | 4.40 | – | – | –
